Data reported in PubChem BioAssay.
Calls of active or inactive are those of the source.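 How the source made its calls, unless noted: active means visually confirmed hit in the image check and inhibition above 20%; inconclusive means visually confirmed hit but inhibition not above 20%; inactive means no visual hit in the image check.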

Key:
[1] = inhibitors of TNFa-induced NFkB p65 translocation, primary screen, imaging, HUVEC, MLSMR starter and 10KST1 sets (AID 438;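 active means inhibition above 20% together with a positive visual image hit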;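 further: compound added about 3h40 before a 20 min TNFalpha stimulation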;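 on inhibition: signal is the nuclear over cytoplasmic p65 intensity ratio per well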); settings: HUVEC TNFa-induced p65 nuclear translocation; cell count: measured here: nuclei count (cytotoxicity indicator), at 2.08 µM; inhibition: at 2 µM, stronger effect = higher value, 0% TNFa-plus-vehicle, 100% no-TNFa wells
[2] = endothelial E-selectin expression blockers – imaging, HUVEC, immunofluorescence, MLSMR starter and 10KST1 sets, primary screen (AID 487); settings: HUVEC TNFalpha-induced E-selectin immunofluorescence imaging, at 2 µM; inhibition: stronger effect = higher value; nuclei count: measured here: cell number, toxicity;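 on inhibition: signal is fraction of cell area covered by stained E-selectin grains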;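 on nuclei count: 100% = median nuclei count of all wells on the same plate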
[3] = Primary imaging screen for DUSP6 inhibitors that restore phospho-Erk in transfected HeLa cells, chemical complementation (AID 609;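 active means compounds giving at least 50% inhibition in the cell-based MKP-3 phosphatase rescue imaging test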;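 on inhibition: phospho-Erk level distribution per well compared with pooled transfected vehicle control wells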); settings: HeLa MKP-3 transfected, phospho-Erk imaging KS statistic, at 10 µM, cells stimulated with TPA for 15 min
[4] = target: Dual specificity protein phosphatase 6 (Homo sapiens) (UniProt Q16828); test: as above; settings: HeLa MKP-3 transfected, phospho-Erk imaging KS statistic; at 10 µM; stronger effect = higher value; cells stimulated with TPA for 15 min
Sequence of Dual specificity protein phosphatase 6 (Homo sapiens) (Q16828 whole entry, looked up): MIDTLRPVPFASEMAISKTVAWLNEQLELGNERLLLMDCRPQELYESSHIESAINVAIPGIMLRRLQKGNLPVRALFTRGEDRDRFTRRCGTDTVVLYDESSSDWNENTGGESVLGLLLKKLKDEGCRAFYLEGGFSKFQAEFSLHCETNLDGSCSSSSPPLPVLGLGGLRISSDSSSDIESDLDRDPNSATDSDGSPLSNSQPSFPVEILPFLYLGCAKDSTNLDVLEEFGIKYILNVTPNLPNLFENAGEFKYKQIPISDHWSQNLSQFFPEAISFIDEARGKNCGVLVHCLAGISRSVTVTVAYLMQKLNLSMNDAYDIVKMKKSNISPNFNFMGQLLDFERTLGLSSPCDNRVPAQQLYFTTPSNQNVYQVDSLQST

[5] = target: Voltage-gated potassium channel subunit beta-2 (Rattus norvegicus) (UniProt P62483); test: inhibitors of rat Kvbeta2 reductase activity – biochemical, NADPH fluorescence, primary screen (AID 622;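 active means fluorescence slope higher than the sample average by over 3 SD, cut at about -0.22 in these data, passing the limit was not always enough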;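 further: slope of raw intensity against log time taken from 70 to 1610 s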); settings: recombinant KvBeta, 4-cyanobenzaldehyde reduction, at 10 µM, stronger effect = higher value
Sequence of Voltage-gated potassium channel subunit beta-2 (Rattus norvegicus) (P62483 whole entry, looked up): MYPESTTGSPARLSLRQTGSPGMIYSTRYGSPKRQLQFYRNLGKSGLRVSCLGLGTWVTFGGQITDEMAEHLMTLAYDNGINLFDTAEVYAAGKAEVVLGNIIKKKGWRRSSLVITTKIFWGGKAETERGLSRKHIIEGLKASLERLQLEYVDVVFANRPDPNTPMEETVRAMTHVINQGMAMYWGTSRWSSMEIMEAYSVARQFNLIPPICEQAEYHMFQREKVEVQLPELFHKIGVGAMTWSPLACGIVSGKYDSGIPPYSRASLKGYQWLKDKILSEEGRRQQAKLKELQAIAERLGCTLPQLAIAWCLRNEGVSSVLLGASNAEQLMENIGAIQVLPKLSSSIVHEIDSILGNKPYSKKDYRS

[6] = target: Voltage-gated potassium channel subunit beta-2 (Rattus norvegicus) (UniProt P62483); test: enhancers of rat Kvbeta2 NADPH turnover – biochemical, NADPH fluorescence, primary screen (AID 623;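 active means NADPH fluorescence slope more negative than the mean of all samples by about 3 SD, 99.7% confidence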;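 further: fluorescence intensity change per second fitted from 20 to 320 s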); settings: Recombinant KvBeta, NADPH fluorescence decrease slope, 10 min; at 10 µM; stronger effect = lower value
[7] = target: Alpha-2C adrenergic receptor (Homo sapiens) (UniProt P18825); test: compounds altering alpha2C-coupled GIRK flux – cell-based, HEK293 alpha2C/GIRK1/2, thallium flux, primary screen (AID 624;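 active means fluorescence slope after compound addition differing from the mean of all screened samples at 99.7% confidence, in either direction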;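 further: slope of fluorescence ratio to pre-addition baseline per second over 15 to 24 s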); settings: thallium flux BTC fluorescence, at 10 µM, actives lie on both sides
Sequence of Alpha-2C adrenergic receptor (Homo sapiens) (P18825 whole entry, looked up): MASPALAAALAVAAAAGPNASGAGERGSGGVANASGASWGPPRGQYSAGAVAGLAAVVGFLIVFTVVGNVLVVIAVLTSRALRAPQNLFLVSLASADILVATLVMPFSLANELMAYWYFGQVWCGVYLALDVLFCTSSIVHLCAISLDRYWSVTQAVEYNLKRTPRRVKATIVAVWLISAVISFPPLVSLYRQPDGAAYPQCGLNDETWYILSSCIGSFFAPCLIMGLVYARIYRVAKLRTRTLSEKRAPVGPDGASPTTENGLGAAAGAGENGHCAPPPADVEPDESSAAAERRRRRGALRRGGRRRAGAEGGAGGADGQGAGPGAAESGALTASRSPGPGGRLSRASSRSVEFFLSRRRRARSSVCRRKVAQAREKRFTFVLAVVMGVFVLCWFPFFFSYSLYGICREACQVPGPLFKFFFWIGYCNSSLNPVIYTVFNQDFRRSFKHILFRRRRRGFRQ

[8] = inhibitors of larval lipid processing in zebrafish, primary screen, whole organism, PED6 fluorescence, gall bladder and intestine (AID 686;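 active means a full or partial loss of lipid-probe fluorescence in the fish gall bladder, intestine or both, judged by eye; inactive means no fluorescence loss, or compound toxic to the fish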;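 further: larvae 5 to 7 days old with five fish per well; signal comes from phospholipase A2 cleavage of quenched PED6 carried via bile; overnight exposure to compound and PED6 before scoring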); settings: Zebrafish larvae PED6 lipid processing, fluorescence scoring; screened at 20 µM (by protocol)
In short: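 Also added: quenched phospholipase substrate PED6, 100 nM final, ingested by larvae; System: zebrafish larvae, 5-7 d; Quantity: 5 larvae per well; Compound: 20 µM single dose; Schedule: overnight compound and PED6 incubation; Read-out: visual per-well fluorescence inhibition score; Measured by: By-eye fluorescence microscopy; Medium: E3.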

[9] = loss of swimming-algae plug formation – whole organism, Chlamydomonas reinhardtii, WT vs cilia-less mutant, absorbance, 96-well, primary screen (AID 463189;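 active means inhibition at or above 50% relative to wild type and mutant plate controls; inactive means inhibition below 50%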;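 further: 0% = wild type cc124 cells in DMSO and 100% = ciliumless bld1 mutant cells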); settings: Chlamydomonas reinhardtii gravitaxis, OD600 absorbance, 2 days; at 10 µM; stronger effect = higher value
[10] = measured here: cell density z-score
[11] = measured here: nuclear c-Myc green intensity z-score
[12] = measured here: nuclear pErk red intensity z-score, stronger effect = higher value

Structure (SMILES)	cell count [1]	inhibition [1]	inhibition [2]	nuclei count [2] [%]	z-score [3, 10]	z-score [3, 11]	z-score [3, 12]	inhibition [4]	fluorescence slope [5]	NADPH fluorescence slope [6]	slope [7]	outcome [8]	inhibition [9]
Clc1ccc(-c2cn3c(n2)CCC3)cc1	567	-16.9% (inactive)	0.7% (inactive)	171	-1.6	1.21	1.33	-6.86% (inactive)	-0.504 (inactive)	-9.3e-05 (inactive)	0.00501 (inactive)	inactive	3.42% (inactive)
CCOC(=O)CCc1c(C)c(C#N)c2nc3ccccc3n2c1-n1ccnc1	559	-4.6% (inactive)	-37.8% (inactive)	140	1.11	-0.305	0.783	25.8% (inactive)	-0.172 (inactive)	-3.3e-07 (inactive)	0.0062 (inactive)	inactive	-3.19% (inactive)
Oc1ccc2ccccc2c1/C=N/n1cnnc1	538	-5.9% (inactive)	-57.1% (inactive)	217	0.969	0.692	-0.685	-2.91% (inactive)	-0.356 (inactive)	-1.6e-05 (inactive)	0.00487 (inactive)	inactive	-4.69% (inactive)
COC(=O)CSc1nnc2n(-c3ccc(OC)cc3)c(=O)c3c4c(sc3n12)CCCCC4	607	-2.8% (inactive)	-233% (inactive)	149	-0.0268	0.911	-4.12	1.04% (inactive)	-0.411 (inactive)	-4.4e-05 (inactive)	0.00667 (inactive)	inactive	-10.1% (inactive)
COc1ccc(/C=N/n2cncn2)cc1COc1ccc(NC(C)=O)cc1	307	-11.9% (inactive)	-81.9% (inactive)	99.2	1.57	0.491	-0.528	24.3% (inactive)	-0.402 (inactive)	3.3e-05 (inactive)	0.00513 (inactive)	inactive	-6.96% (inactive)
CNC(=O)c1cc2c(ccc3ccccc32)oc1=N	498	-4% (inactive)	-64.4% (inactive)	134	0.106	1.1	-0.558	-0.159% (inactive)	-0.075 (active)	-2.6e-05 (inactive)	0.00187 (inactive)	inactive	0.922% (inactive)
Nc1nnc(CC2=CCCCC2)s1	579	-13.4% (inactive)	28.3% (inactive)	152	-0.93	0.818	-0.135	-9.66% (inactive)	-0.396 (inactive)	-3.4e-05 (inactive)	0.00749 (inactive)	inactive	8.68% (inactive)
Cc1ccsc1C1NC(=O)c2c(sc3c2CCCC3)N1 (configuration not stated)	584	-31.7% (inactive)	-31.6% (inactive)	166	-1.62	-0.46	1.02	-18.6% (inactive)	-0.411 (inactive)	-3.5e-05 (inactive)	0.00518 (inactive)	inactive	22.5% (inactive)
COc1cccc(OC)c1OCC(C)CNCC1CCCO1 (configuration not stated)	524	-5.6% (inactive)	-156% (inactive)	123	-1	1.14	1.28	9.39% (inactive)	-0.524 (inactive)	-5e-05 (inactive)	0.00511 (inactive)	inactive	11.3% (inactive)
CC(C)N1CCc2c(sc(N)c2C#N)C1	617	-10.3% (inactive)	39.1% (inactive)	177	-1.53	0.299	0.555	2.71% (inactive)	-0.418 (inactive)	-6.5e-05 (inactive)	0.00503 (inactive)	inactive	5.66% (inactive)
COc1ccc(C2N3CC4(C)CN2CC(C)(C3)C4O)cc1OC (configuration not stated)	348	-20.6% (inactive)	-105% (inactive)	122	0.441	-1.49	-0.949	-5.26% (inactive)	-0.473 (inactive)	-7.1e-05 (inactive)	0.00557 (inactive)	inactive	37% (inactive)
O=S(=O)(c1ccc(Cl)cc1)N1CCC(N2CCCCCC2)CC1	450	-23.8% (inactive)	-135% (inactive)	160	-0.279	-1.42	0.26	11% (inactive)	-0.321 (inactive)	6.3e-06 (inactive)	0.0047 (inactive)	inactive	121% (active)
Cc1c(CCC#N)c(N2CCCCC2)n2c(nc3ccccc32)c1C#N	547	-20.4% (inactive)	-116% (inactive)	155	0.117	-1.2	-0.217	-6.06% (inactive)	-0.341 (inactive)	-2.7e-05 (inactive)	0.00724 (inactive)	inactive	4.74% (inactive)
Cc1cc(OCCN2CCCCC2)nc2ccccc12	482	6.3% (inactive)	-39.5% (inactive)	95	1.18	-0.61	-0.992	26.3% (inactive)	-0.332 (inactive)	1.4e-05 (inactive)	0.0054 (inactive)	inactive	39.2% (inactive)
